Data reported in ChEMBL document CHEMBL1221386, “Synthesis and pharmacological evaluation of 3-aryl-3-azolylpropan-1-amines as selective triple serotonin/norepinephrine/dopamine reuptake inhibitors” (Bioorg Med Chem Lett, 2010).

How the values were obtained:
[1] = target: T1, Sodium-dependent noradrenaline transporter (Homo sapiens, UniProt P23975); assay: Inhibition of norepinephrine reuptake at human NET expressed in MDCK cells; format: cell-based
[2] = Cmax in rat at 10 mg/kg, po; format: ADME, organism-based; set-up: dose 10 mg/kg, route oral; details: in vivo
Cytochrome P450 2D6 = Cytochrome P450 2D6 (Homo sapiens, UniProt P10635); assay: Inhibition of CYP2D6; format: ADME
[3] = target: T2, Sodium-dependent serotonin transporter (Homo sapiens, UniProt P31645); assay: Inhibition of serotonin reuptake at human SERT expressed in HEK293 cells; format: cell-based
Target sequence in this assay (P31645 whole entry): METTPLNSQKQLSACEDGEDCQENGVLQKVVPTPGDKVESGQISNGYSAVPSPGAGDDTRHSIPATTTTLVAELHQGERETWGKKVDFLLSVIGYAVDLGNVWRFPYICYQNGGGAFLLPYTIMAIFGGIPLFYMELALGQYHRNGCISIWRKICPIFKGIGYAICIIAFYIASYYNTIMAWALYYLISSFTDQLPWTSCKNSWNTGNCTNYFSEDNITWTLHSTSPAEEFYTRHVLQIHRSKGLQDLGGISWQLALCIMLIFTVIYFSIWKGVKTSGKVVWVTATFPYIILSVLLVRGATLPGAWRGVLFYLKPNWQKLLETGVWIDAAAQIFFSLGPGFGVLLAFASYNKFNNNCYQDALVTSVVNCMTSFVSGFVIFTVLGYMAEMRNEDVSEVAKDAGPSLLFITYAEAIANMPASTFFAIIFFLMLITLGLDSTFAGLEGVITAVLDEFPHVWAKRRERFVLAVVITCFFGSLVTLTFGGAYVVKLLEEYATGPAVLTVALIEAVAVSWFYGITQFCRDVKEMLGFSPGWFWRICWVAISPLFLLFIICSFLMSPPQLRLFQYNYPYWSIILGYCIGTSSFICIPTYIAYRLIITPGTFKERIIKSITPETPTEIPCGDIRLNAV

[4] = target: T2, Sodium-dependent serotonin transporter; assay: Inhibition of serotonin reuptake at human SERT expressed in HEK293 cells at 100 nM
Target sequence in this assay (P31645 whole entry, looked up): as the sequence (P31645 whole entry) above

[5] = Inhibition of alpha1 adrenergic receptor at 10 uM
Mus musculus [6] = assay: Antidepressant activity in mouse assessed as change in locomotion at 90 mg/kg, po; format: functional
[7] = target: T3, Muscarinic acetylcholine receptor M1 (Homo sapiens) (UniProt P11229); assay: Inhibition of muscarinic M1 receptor at 10 uM
T3 sequence (whole entry): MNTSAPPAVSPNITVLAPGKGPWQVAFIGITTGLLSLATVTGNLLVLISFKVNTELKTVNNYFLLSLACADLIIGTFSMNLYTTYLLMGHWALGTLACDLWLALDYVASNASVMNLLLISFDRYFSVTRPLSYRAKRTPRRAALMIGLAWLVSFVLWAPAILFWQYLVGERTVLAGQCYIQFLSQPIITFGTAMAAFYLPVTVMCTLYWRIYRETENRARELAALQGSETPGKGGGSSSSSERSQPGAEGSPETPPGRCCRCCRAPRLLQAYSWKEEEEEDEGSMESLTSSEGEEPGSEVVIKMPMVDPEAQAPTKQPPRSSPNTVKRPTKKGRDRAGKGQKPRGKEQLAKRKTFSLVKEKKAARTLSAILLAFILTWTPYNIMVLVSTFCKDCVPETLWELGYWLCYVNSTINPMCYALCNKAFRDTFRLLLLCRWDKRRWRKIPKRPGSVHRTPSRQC

Cytochrome P450 3A4 = Cytochrome P450 3A4 (Homo sapiens, UniProt P08684); assay: Inhibition of CYP3A4; format: ADME
[8] = target: T4, Sodium-dependent dopamine transporter (Homo sapiens, UniProt Q01959); assay: Inhibition of dopamine reuptake at human dopamine transporter expressed in CHO cells at 100 nM
[9] = AUC (0 to infinity) in rat at 10 mg/kg, iv; format: ADME, organism-based; set-up: time infinity, dose 10 mg/kg, route intravenous; details: plasma
Mus musculus [10] = assay: Potentiation of […]-induced serotonin syndrome like behavior in po dosed mouse; format: functional; details: read-out: MED
In short: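 Mice, oral dosing. For serotonin potentiation, 5-hydroxytryptophan (5-HTP, serotonin precursor) is given to induce serotonin syndrome-like head twitch/stereotypy counts. Response is expressed as % potentiation relative to control group (0%). Minimal effective dose is the lowest dose reaching p <0.05. Doses are in mg/kg.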

[11] = target: Histamine H1 receptor (Homo sapiens) (UniProt P35367); assay: Inhibition of histamine H1 receptor at 10 uM
[12] = target: T1, Sodium-dependent noradrenaline transporter; assay: Inhibition of norepinephrine reuptake at human NET expressed in MDCK cells at 100 nM
[13] = Oral bioavailability in rat at 10 mg/kg; format: ADME, organism-based; details: in vivo
Cytochrome P450 2C9 = Cytochrome P450 2C9 (Homo sapiens, UniProt P11712); assay: Inhibition of CYP2C9; format: ADME
[14] = Clearance in rat at 10 mg/kg, iv; format: ADME, organism-based; set-up: dose 10 mg/kg, route intravenous; details: in vivo
[15] = target: T4, Sodium-dependent dopamine transporter; assay: Inhibition of dopamine reuptake at human dopamine transporter expressed in CHO cells; format: cell-based
In short: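 CHO-K1 cells stably expressing human DAT, assayed for [3H]DA uptake in duplicate. Nomifensine served as standard. IC50 determined.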

[16] = Half life in rat at 10 mg/kg, po; format: ADME, organism-based; set-up: dose 10 mg/kg, route oral; details: in vivo
[17] = Volume of distribution at steady state in rat at 10 mg/kg, iv; format: ADME, organism-based; set-up: dose 10 mg/kg, route intravenous; details: in vivo, read-out: Vdss
[18] = Cmax in rat at 10 mg/kg, iv; format: ADME, organism-based; set-up: dose 10 mg/kg, route intravenous; details: in vivo
[19] = Half life in human liver microsomes; format: ADME, Microsome
In short: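 Metabolic stability in human or rat liver microsomes. Half-lives measurable up to 60 min.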

[20] = AUC (0 to infinity) in rat at 10 mg/kg, po; format: ADME, organism-based; set-up: dose 10 mg/kg, route oral, time infinity; details: plasma
Mus musculus [21] = assay: Antidepressant activity in mouse assessed as change in locomotion at 150 mg/kg, po; format: functional
In short: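 Spontaneous locomotor activity in mice measured 1 h after oral dosing. Expressed relative to the control group set at 100%.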

Mus musculus [22] = assay: Antidepressant activity in mouse assessed as reduction of mobility time at 3 mg/kg, po by tail suspension test; format: functional; set-up: scale not given: the % may be the effect or the level left
In short: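 Mouse tail suspension test run as an oral dose–response. Read-out is percent reduction of immobility time; minimal effective dose taken at p<0.05.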

Cytochrome P450 1A2 = target: T5, Cytochrome P450 1A2 (Homo sapiens, UniProt P05177); assay: Inhibition of CYP1A2; format: ADME
T5 sequence (P05177 whole entry): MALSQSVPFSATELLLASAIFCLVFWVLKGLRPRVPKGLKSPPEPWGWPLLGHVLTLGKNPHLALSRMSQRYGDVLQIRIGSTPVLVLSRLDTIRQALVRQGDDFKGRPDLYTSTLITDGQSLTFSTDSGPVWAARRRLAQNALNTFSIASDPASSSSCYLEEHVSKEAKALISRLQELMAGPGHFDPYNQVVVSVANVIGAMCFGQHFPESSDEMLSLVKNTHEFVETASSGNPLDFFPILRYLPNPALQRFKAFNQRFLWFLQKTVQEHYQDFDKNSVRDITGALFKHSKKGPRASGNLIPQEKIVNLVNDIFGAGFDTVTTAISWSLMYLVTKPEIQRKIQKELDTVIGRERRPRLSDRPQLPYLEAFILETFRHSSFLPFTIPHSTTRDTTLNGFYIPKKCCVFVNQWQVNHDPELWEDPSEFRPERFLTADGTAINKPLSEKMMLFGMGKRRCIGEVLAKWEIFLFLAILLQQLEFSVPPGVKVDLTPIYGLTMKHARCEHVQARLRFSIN

[23] = Tmax in rat at 10 mg/kg, po; format: ADME, organism-based; set-up: dose 10 mg/kg, route oral; details: in vivo
[24] = target: Muscarinic acetylcholine receptor M3 (Homo sapiens) (UniProt P20309); assay: Inhibition of muscarinic M3 receptor at 10 uM
Chain of Muscarinic acetylcholine receptor M3 (Homo sapiens) (P20309 whole entry, looked up): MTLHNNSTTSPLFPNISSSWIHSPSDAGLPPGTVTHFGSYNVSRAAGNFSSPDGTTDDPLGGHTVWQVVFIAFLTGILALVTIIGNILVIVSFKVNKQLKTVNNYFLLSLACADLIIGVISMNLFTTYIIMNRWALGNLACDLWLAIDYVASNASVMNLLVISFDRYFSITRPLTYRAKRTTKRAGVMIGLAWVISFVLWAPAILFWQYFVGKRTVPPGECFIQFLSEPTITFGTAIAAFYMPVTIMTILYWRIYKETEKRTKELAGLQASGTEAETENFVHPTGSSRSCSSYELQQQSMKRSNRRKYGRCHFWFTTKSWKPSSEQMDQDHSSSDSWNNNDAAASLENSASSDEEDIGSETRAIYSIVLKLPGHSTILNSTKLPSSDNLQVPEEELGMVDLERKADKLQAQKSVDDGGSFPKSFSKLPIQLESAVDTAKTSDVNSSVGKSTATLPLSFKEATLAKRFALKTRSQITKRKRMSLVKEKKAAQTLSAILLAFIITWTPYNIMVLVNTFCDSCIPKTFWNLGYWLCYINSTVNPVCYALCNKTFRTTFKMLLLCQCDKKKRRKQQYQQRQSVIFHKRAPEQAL

T4 sequence (Q01959 whole entry): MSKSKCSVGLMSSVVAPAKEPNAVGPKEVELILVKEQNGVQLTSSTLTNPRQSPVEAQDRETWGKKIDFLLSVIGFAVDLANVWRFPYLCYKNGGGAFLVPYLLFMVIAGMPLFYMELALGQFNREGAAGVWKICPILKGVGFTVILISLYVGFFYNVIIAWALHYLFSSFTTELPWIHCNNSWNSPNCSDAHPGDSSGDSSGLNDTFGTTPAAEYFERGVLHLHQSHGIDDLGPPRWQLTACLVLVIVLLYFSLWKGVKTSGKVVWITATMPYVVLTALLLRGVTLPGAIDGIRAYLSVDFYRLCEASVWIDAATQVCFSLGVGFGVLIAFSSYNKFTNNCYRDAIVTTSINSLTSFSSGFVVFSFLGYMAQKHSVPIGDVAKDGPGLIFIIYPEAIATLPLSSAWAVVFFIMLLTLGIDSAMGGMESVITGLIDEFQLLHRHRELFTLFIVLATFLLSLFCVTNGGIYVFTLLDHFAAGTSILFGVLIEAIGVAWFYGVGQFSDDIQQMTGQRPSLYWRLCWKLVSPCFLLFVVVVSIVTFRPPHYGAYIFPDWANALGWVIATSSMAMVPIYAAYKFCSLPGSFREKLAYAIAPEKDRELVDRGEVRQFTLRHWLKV
T1 sequence (P23975 whole entry): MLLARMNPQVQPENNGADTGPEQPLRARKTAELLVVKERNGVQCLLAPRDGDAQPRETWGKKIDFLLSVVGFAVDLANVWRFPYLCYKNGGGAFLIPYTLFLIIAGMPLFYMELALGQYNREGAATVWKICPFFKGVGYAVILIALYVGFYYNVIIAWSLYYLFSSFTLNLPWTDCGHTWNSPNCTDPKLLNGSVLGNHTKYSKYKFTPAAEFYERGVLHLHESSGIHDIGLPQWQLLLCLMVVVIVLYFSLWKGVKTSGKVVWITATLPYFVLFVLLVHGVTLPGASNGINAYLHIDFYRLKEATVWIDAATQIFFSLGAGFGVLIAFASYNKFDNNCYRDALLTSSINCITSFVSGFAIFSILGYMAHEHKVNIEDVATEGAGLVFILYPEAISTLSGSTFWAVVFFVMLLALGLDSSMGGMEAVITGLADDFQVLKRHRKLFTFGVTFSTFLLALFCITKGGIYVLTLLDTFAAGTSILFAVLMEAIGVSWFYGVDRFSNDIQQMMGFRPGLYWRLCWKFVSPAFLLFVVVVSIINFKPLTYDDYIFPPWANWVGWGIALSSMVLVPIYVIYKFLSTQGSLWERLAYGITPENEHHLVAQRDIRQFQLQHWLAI
Chain of Cytochrome P450 2D6 (P10635 whole entry): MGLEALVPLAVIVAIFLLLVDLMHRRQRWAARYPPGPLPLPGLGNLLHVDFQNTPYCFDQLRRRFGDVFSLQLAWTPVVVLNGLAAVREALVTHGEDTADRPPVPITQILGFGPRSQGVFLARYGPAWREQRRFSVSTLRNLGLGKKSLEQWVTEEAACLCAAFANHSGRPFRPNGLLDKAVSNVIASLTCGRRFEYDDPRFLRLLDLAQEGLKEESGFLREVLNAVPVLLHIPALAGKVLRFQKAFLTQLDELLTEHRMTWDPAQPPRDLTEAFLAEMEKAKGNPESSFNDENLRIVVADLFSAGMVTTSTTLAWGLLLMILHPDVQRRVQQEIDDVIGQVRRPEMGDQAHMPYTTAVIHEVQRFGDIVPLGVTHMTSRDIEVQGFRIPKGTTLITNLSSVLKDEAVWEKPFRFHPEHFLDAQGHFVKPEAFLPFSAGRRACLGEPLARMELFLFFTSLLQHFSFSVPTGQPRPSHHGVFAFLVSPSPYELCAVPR
Chain of Histamine H1 receptor (Homo sapiens) (P35367 whole entry): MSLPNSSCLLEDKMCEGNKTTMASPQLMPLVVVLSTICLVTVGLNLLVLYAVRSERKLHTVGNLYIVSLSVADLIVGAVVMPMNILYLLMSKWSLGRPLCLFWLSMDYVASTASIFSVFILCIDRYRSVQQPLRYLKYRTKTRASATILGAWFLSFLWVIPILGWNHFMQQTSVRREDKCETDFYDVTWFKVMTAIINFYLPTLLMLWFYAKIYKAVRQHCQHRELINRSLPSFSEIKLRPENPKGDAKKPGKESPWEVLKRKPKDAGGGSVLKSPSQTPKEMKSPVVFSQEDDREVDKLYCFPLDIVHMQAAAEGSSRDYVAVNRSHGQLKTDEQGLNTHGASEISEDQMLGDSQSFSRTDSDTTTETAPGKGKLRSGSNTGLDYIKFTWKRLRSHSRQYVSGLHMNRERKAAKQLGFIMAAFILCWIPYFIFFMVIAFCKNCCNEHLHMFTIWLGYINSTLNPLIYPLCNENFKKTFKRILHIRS
Chain of Cytochrome P450 2C9 (P11712 whole entry): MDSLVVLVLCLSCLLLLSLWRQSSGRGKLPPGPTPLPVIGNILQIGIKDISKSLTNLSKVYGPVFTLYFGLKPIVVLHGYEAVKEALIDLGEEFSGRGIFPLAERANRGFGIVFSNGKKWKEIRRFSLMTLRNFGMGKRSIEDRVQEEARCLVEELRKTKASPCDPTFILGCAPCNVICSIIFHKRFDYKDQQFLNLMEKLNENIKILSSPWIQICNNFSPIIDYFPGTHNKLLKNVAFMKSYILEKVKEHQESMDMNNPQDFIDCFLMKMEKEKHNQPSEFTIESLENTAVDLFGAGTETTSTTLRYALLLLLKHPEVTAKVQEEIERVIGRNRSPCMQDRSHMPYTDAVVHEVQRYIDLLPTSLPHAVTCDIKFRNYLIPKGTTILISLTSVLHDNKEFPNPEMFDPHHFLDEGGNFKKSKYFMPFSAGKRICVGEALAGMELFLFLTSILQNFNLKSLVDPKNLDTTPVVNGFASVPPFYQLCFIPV

**Q.** Which results are given for `CNCC[C@@H](c1ccc(Cl)c(Cl)c1)n1nnc(C)n1`?
**A.** IC50 [1]: 0.0198 µM; Cmax [2]: 0.334 µg/mL; IC50 (Cytochrome P450 2D6): 6.9 µM; IC50 [3]: 0.143 µM; inhibition [4]: 43%; inhibition [5]: < 20%; Activity (Mus musculus [6]): 142%; inhibition [7]: < 20%; IC50 (Cytochrome P450 3A4): > 10 µM; inhibition [8]: 62%; AUC(0-inf) [9]: 4.15 µg·h/mL; minimal effective dose (Mus musculus [10]): 30 mg/kg; inhibition [11]: < 20%; inhibition [12]: 84%; bioavailability [13]: 43.2%; IC50 (Cytochrome P450 2C9): > 10 µM; clearance [14]: 2.52 L/h/kg; IC50 [15]: 0.058 µM; half-life [16]: 5.48 h; Vd [17]: 6.8 L/kg; Cmax [18]: 3.83 µg/mL; half-life [19]: > 1 h; AUC(0-inf) [20]: 1.79 µg·h/mL; Activity (Mus musculus [21]): 134%; Activity (Mus musculus [22]): 59.6%; IC50 (Cytochrome P450 1A2): > 10 µM; Tmax [23]: 0.75 h; inhibition [24]: < 20%
